ABHD4 inh – ABHD4 (mouse) inhibition, primary FP screen; 370,000 tested, 0.54% active; inhibition, % at 8.92 µM; AID 720543; purified mABHD4, FP-Rh probe fluorescence polarization; Q8VD66;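 active = inhibition exceeding the mean over every tested compound plus 3 SD, cut at about 30% in these data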
Target sequence (Q8VD66 whole entry, looked up): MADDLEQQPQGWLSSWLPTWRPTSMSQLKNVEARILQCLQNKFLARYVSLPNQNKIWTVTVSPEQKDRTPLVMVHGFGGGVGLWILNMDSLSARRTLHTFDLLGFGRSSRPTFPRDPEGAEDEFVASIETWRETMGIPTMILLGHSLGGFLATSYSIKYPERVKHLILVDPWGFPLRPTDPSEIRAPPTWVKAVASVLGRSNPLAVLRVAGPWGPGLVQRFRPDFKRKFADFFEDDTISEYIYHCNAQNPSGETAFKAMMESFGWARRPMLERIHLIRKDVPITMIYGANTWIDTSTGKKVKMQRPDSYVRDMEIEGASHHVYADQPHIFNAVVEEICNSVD
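Assay system: Wild-type mouse ABHD4 protein | Medium: HEPES pH 7.0 buffer, 150 mM NaCl, 0.01% Pluronic F-127 | Incubation: Enzyme–compound pre-incubation 45 min, then probe 60 min, both 25 °C | Technique: Fluorescence polarization with parallel and perpendicular emission, 525/598 nm | Evaluation: % inhibition of FP-Rh probe binding versus controls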
HTRA1 inhibitor – blocks human HTRA1 serine peptidase; recombinant HTRA1, FP-rhodamine activity-based probe, fluorescence polarization; AID 504803; Q92743; inhibition, % at 5.96 µM; 340,000 tested, 0.5% active; in the data active = inhibition above about 36%
PRMT1 inh – inhibitors of human PRMT1 | inhibition, % at 2.79 µM | recombinant PRMT1, activity-based probe fluorescence polarization | AID 652257 | 370,000 tested, 1.3% active;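 active = inhibition above about 21% made by adding two undisclosed values, limit read from the data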
Target sequence (Q99873 whole entry, looked up): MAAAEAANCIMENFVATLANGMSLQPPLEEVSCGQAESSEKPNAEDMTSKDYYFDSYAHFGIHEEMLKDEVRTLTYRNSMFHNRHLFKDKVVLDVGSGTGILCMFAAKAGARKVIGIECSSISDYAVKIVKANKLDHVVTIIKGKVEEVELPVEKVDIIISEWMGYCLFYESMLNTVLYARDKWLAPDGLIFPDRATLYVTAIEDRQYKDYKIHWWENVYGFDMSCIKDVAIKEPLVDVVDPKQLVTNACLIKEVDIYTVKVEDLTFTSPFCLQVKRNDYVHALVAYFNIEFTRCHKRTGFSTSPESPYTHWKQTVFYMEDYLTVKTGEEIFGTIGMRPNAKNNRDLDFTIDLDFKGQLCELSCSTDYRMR
SIAE inh – blocks human sialic acid acetylesterase | inhibition, % at 9.66 µM | 370,000 tested, 0.69% active | SIAE FP-Rh probe binding, fluorescence polarization | AID 1053197;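 active = inhibition above a cutoff: mean of compounds within the control limits plus 3 SD of those, cut at about 17% in these data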
rCAG binder – molecules binding r(CAG) RNA repeats. 370,000 tested, 1.3% active. r(CAG) RNA repeat, TO-PRO-1 dye displacement fluorescence. inhibition, % at 3 µM;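 active = inhibition above the plate cutoff, the mean of all test compounds on that plate plus 3 SD, cut at about 35% in these data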;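 also: higher means more dye released from RNA so lower well fluorescence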
rCAG bind conf – r(CAG) RNA repeat binding, confirmation. 4,300 tested, 70% active. shares compounds with rCAG binder. inhibition, % at 3 µM. TO-PRO-1 dye displacement fluorescence;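 active = inhibition above a per-plate cutoff, the mean inhibition of sample wells plus 3 SD, cut at about 35% in these data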;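 also: loss of TO-PRO-1 fluorescence as compound displaces dye from 1x1 AA loop RNA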
dCAG dye counter – disrupts DNA CAG TO-PRO-1 complex, flagging rCAG hits; shares compounds with rCAG binder; d(CAG) DNA oligo TO-PRO-1 dye displacement, fluorescence; inhibition, % at 3 µM; 4,300 tested, 94% active;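 active = inhibition above its plate's cutoff, the mean test-well inhibition plus 3 SD, cut at about 4.8% in these data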;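 also: hits displace the dye from DNA and so lower well fluorescence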
A number is an active result; i = inactive; nt = no result shown. Shown are actives, neighbours in structure and some others; about 3.3% of the full set was active somewhere.

SMILES | ABHD4 inh | HTRA1 inhibitor | PRMT1 inh | SIAE inh | rCAG binder | rCAG bind conf | dCAG dye counter
Cc1cc(NC(=O)Cc2cccs2)no1 | i | i | i | i | 40 | 35 | 23
CCOC1=C/C(=C/c2c(N)n3nc(-c4ccccc4)sc3nc2=O)C=CC1=O | i | nt | i | i | 48.7 | 58.8 | 24.7
CCCCOC(=O)C1=C(N)N2C(=O)C(C)SC2=C(C(=O)OCC)C1c1ccc(O)c(OC)c1 (stereo unspecified) | i | i | i | i | i | nt | nt
CCc1c(C(=O)C(C)O)c2n3c1CCC[C@@H]3CC2 (stereo partly specified) | i | nt | i | i | nt | nt | nt
CCC(CC)(CC(=O)Nc1cccc(/C=C/c2nc(C3CCC3)cs2)c1)C(=O)O | i | nt | i | i | 46 | 55 | 18
CCOC(=O)C1=NN(c2ccccc2)C(=O)/C1=C\c1ccc(N(C)C)cc1 | i | i | i | i | 60.5 | 62.6 | 19.2
CC(C)(C)c1ccc(CC(=O)N2CCC2(C)C(=O)NS(=O)(=O)c2ccc3c(c2)CCO3)cc1 (stereo unspecified) | i | nt | i | i | i | nt | nt
Cc1cc(-c2n[nH]c(=S)n2N=Cc2ccc(OCc3ccccc3)cc2)n[nH]1 | i | nt | i | i | 34.7 | 39.8 | 9.8
Cc1c(COc2ccc3ccccc3c2)nnn1CC(=O)NS(=O)(=O)c1ccccc1C(F)(F)F | i | nt | i | i | 70.2 | 63.9 | 26.2
Cc1ccc(Cl)cc1N1CCN(C(=O)Cc2c(C(=O)O)[nH]c3ccccc23)CC1 | i | i | i | i | 50.8 | 48.0 | 14.1
O=C(/C=C/c1ccc2c(c1)OCO2)Nc1c(C(=O)O)[nH]c2ccccc12 | i | i | i | i | 44.7 | 38.1 | 13.3
CCOC(=O)c1sc(NC(C)=O)nc1C | i | i | i | i | i | nt | nt
CC(=O)CC[C@@H]1CC[C@]2(CCCN(C(=O)c3ccc4ccccc4n3)C2)O1 | i | nt | i | i | i | nt | nt
Cc1ccc(-c2n[nH]c(=S)c3ccccc23)cc1S(=O)(=O)NCC1CCCO1 (stereo unspecified) | i | i | i | i | i | nt | nt
O=S(=O)(Nc1nc(-c2ccccc2)cs1)c1cc(Cl)ccc1Cl | i | i | i | i | 80 | 73 | 38
O=C(CCCc1nc2ccccc2s1)N1CCN(c2ccccc2F)CC1 | i | i | i | i | i | nt | nt
COc1cccc(C2SCC(=O)N2c2ccc(C)cc2)c1OC (stereo unspecified) | i | i | i | i | i | nt | nt
CCCCCCC12C(=Cc3cc4c(cc31)OCCO4)c1cc(OC)c(OC)cc1C(CC(=O)O)N2C(=O)OC (stereo unspecified) | i | nt | i | i | 43.4 | 35.2 | 7.0
O=C(CN1CCCN(Cc2ccc(F)cc2Cl)C1=O)NC1CCCC1 | i | i | i | i | i | nt | nt
O=C(OCCC12CC3CC(CC(C3)C1)C2)c1ccc(NCc2cc(O)ccc2O)cc1 | i | i | i | i | 36 | i | 11
C=CCN1c2ccc(Br)cc2C(=O)CS1(=O)=O | i | i | i | i | 66 | i | 6.3
Nc1ccc(C(=O)N/N=C/c2cn(Cc3ccccc3)c3ccccc23)cc1 | i | i | i | i | i | nt | nt
Cc1cc(=O)n2[nH]c(-c3ccsc3-n3c(C)ccc3C)cc2n1 | i | i | i | i | i | nt | nt
COc1cccc(CNC(=O)c2c[nH]n3c(=O)c(Cl)c(C)nc23)c1 | i | i | i | i | 61.2 | 35.1 | 8.0
COc1cccc(CN2c3ccc(Br)cc3C(=O)CS2(=O)=O)c1 | i | i | i | i | 52 | 39 | 16
SMILES | ABHD4 inh | HTRA1 inhibitor | PRMT1 inh | SIAE inh | rCAG binder | rCAG bind conf | dCAG dye counter
CC1=CC(c2ccccc2)n2nc(NS(=O)(=O)c3ccc(C)cc3)nc2N1 (stereo unspecified) | i | i | i | i | i | nt | nt
COc1ccc(Cl)c(NC(=O)C/C(C)=N/NC(=O)CCc2ccccc2)c1 | i | i | i | i | 37 | i | i
O=S(=O)(Nc1nc2ccccc2nc1NCC1CCCO1)c1cccc(Cl)c1 (stereo unspecified) | i | i | i | i | 53.7 | 40.3 | 10.5
Cc1ccc(Cc2cnc(N3C(=N)SC(c4ccccc4)C3=O)s2)cc1 (stereo unspecified) | i | i | i | i | 64.3 | 68.9 | 23.2
Nc1nc2ncccc2cc1C(=O)NC1CC1 | i | nt | i | i | i | nt | nt
O=C(O)c1ccc(N/N=C/c2c[nH]c3ccccc23)cc1 | i | i | i | i | i | nt | nt
CN(CC(=O)Nc1ccccc1Cl)C(=O)COC(=O)CN1C(=O)NC2(CCCC2)C1=O | i | i | i | i | i | nt | nt
Cc1cc2c(c(=O)o1)[C@@]1(C(=O)N(C)c3ccccc31)C1=C(CC(C)(C)OC1=O)O2 | i | nt | i | i | i | nt | nt
CCN(CC)C(=O)/C=C/c1ccccc1 | i | i | i | i | i | nt | nt
COc1ccc(Cc2nnc(NS(=O)(=O)c3ccc(Cl)cc3)s2)cc1OC | i | i | i | i | 48.6 | 53.1 | 15.7
O=S(=O)(Nc1nc2ccccc2nc1NCCO)c1cccc(Cl)c1 | i | i | i | i | i | nt | nt
CC1CCc2c(C(=O)Nc3cccc(-c4nn[nH]n4)c3)csc2C1 (stereo unspecified) | i | i | i | i | 65 | 46 | 13
NC(=O)c1cccc2c1-c1ccccc1/C2=N/NC(N)=S | i | i | i | i | i | nt | nt
O=C1CC(N2CCN(c3ccc(Cl)c(Cl)c3)CC2)C(=O)N1 (stereo unspecified) | i | i | i | i | i | nt | nt
Cc1ccccc1NC(=O)CSc1n[nH]c(-c2ccco2)n1 | i | i | i | i | i | nt | nt
Cc1ccc2nc(N3C(=O)C(O)=C(C(=O)c4ccc(C)o4)C3c3ccco3)sc2c1 (stereo unspecified) | i | i | i | i | i | nt | nt
Cn1c(SCC(=O)Nc2ccccc2-c2ccccc2)nnc1-c1cnccn1 | i | nt | i | i | i | nt | nt
COC(=O)[C@]12C[C@H](CC(=O)NCCCCc3ccccc3)C(=O)N(Cc3cccc4ccccc34)C1=C[C@H](C(C)C)O[C@@H]2C1CC1 | i | nt | i | i | i | nt | nt
COc1ccc(C(=O)O)cc1NC(=S)NC(=O)/C=C/c1ccc(C(C)C)cc1 | i | i | i | i | 57 | 75 | 40
Oc1c(C=C2N=c3ccccc3=N2)sc(=S)n1-c1ccc2ccccc2c1 | i | i | i | i | i | nt | nt
Nc1[nH]c(C(=O)c2ccc(Br)cc2)c(-c2cccc3ccccc23)c1C(=O)NCCc1c[nH]c2ccccc12 | i | nt | i | i | i | nt | nt
COc1ccc(NS(=O)(=O)c2cc(NC(=O)C3CC3)ccc2N2CCCCC2)cc1 | i | i | i | i | i | nt | nt

Bioassay records as filed in PubChem BioAssay.
